Structures are written as SMILES.

System in one assay: not listed separately
The assay can be described thus: Growth inhibition of human PANC1 cells expressing K-Ras G12D mutant after 5 days by MTT assay. The format is functional, cell-based. The following applies: PANC-1, 120 h. In short, it runs like this: (§1)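 MTT read-out; 1,000 cells per well seeded the day before, then medium replaced with inhibitor at increasing concentrations, 0.5% DMSO constant; 5 days at 37 °C. MTT (5 mg/mL solution) added for a further 4 h, formazan dissolved in DMSO, absorbance at 590 nm; mean absorbance per concentration plotted.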
As usually defined, the IC50 is the point on the concentration scale where inhibition reaches its midpoint. Take `c1csc(C(=C2CCOCC2)c2ccc3ccccc3c2)c1`: the IC50 turned out to be 78 µM.

The target of another assay is Protein-S-isoprenylcysteine O-methyltransferase (Homo sapiens, UniProt O60725). The assay can be described thus: Inhibition of human isoprenylcysteine carboxyl methyltransferase expressed in yeast His10myc3N-Icmt membranes using AFC substrate and [14C]-SAM and incubated for 30 mins by liquid scintillation counting based methyltransferase vapor diffusion assay. The format is cell membranes.
Sequence of Protein-S-isoprenylcysteine O-methyltransferase (O60725 whole entry, the tested form may be a part): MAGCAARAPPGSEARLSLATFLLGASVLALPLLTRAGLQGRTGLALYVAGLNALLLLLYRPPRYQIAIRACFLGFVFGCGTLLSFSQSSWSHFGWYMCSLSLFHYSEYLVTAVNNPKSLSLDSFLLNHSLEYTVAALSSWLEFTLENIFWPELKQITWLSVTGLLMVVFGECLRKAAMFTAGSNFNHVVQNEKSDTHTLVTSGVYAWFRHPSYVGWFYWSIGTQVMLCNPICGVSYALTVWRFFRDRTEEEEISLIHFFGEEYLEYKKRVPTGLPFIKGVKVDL
Settings: not given
An outline of the steps:
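Crude yeast membranes (5 µg) in Tris-HCl 100 mM pH 7.4 with AFC 10 µM and [14C]-SAM 60 µM, compound at increasing concentrations, 5% DMSO; 37 °C 30 min, stopped with NaOH/SDS. Released radioactivity captured on filter paper over 2.5 h and counted. IC50 from specific activity (pmol/mg/min) versus concentration; three separate experiments in duplicate.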
In turn, `COC(=O)CCSC/C=C(\C)CCn1cc(CCc2ccc(-c3ccccc3)cc2)nn1` registered an IC50 of 0.4 µM.
Same read-out and setting: the value for `Oc1c(C(c2cccs2)C2CCOCC2)ccc2ccccc12` (stereo not drawn) was 18 µM; that for `Oc1c(C(=C2CCOCC2)c2cccs2)ccc2ccccc12` was 7.7 µM.
Same read-out and setting: the result for `c1ccc(C(=C2CCOCC2)c2cccs2)cc1` reads more than 50 µM; that for `Oc1c(C(c2cccs2)C2CCOCC2)ccc2cccnc12` (stereo not drawn), 14 µM.
Same read-out and setting: the result for `OC(c1ccccc1)(c1cccs1)C1CCOCC1` (stereo not drawn) reads more than 50 µM; that for `CN1CCC(C(c2ccc3ccccc3c2)c2cccs2)CC1` (stereo not drawn), more than 50 µM.
For the molecule `c1ccc(C(=C2CCOCC2)c2ccc3ccccc3c2)cc1`, the IC50 was more than 50 µM.
On the same count and under the same terms, the result for `O=C(c1ccc2ccccc2c1)C1CCOCC1` reads more than 50 µM; that for `c1ccc2cc(CC3CCOCC3)ccc2c1`, more than 50 µM.
On the same count and under the same terms, the result for `c1csc(C(c2ccc3ccccc3c2)C2CCNCC2)c1` (stereo not drawn) reads more than 50 µM.

System in a further assay: not listed separately
The assay can be described thus: Growth inhibition of human MIAPaCa2 cells expressing K-Ras G12C mutant after 5 days by MTT assay. The format is functional, cell-based. The conditions noted are these: MIA PaCa-2, 120 h. In short, it runs like this: as §1
For orientation: Formazan colour is commonly taken as a measure of viable cells.
In turn, `c1csc(C(=C2CCOCC2)c2ccc3ccccc3c2)c1` showed an IC50 of 31.9 µM.

Source of the values: ChEMBL document CHEMBL3822411, “Non-Substrate Based, Small Molecule Inhibitors of the Human Isoprenylcysteine Carboxyl Methyltransferase” (Medchemcomm, 2016).
